Shown are actives, neighbours in structure and some others; about 2.1% of the full set was active somewhere.
MC4R antagonist: antagonists of human melanocortin 4 receptor (MC4R) | P32245 | MC4R-expressing cells, MTII-stimulated cAMP, LANCE TR-FRET | inhibition, % at 6.5 µM | actives 0.48% (n = 360,000);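 active = inhibition above its plate's cutoff, the mean of tested wells on that plate plus 3 SD, cut at about 29% in these data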;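 also: 0% = Melanotan II alone and 100% = Melanotan II plus saturating MCL0020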
Target sequence (P32245 whole entry, looked up): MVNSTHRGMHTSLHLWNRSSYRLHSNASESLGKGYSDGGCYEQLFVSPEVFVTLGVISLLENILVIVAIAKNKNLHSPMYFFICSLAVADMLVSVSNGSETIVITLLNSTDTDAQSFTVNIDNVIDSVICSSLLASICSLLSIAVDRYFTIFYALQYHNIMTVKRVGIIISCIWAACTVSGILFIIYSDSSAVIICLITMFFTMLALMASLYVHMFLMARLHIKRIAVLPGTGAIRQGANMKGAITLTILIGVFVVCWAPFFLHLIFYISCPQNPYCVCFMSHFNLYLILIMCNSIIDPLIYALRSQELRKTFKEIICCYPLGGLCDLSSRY
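material = U2OS cells stably expressing human melanocortin 4 receptor (MC4R) | also added = Melanotan II challenge | dosing = single nominal compound dose of 6.5 µM | detection = TR-FRET with Eu-cAMP and labeled anti-cAMP, 671 nm | replication = singlicate | timing = compound 30 min, challenge 1 h, detection 1 h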
SMARCA2 activ: SMARCA2 function activation, primary screen. actives 1% (n = 370,000). activation, % at 9.1 µM. AID 652017. MG213 cells, MMTV-luciferase reporter, dexamethasone, overnight; in the data active = activation above about 7.8%;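 also: 0% = vehicle wells and 100% = reference activator wells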
CFTR F508del cor: correctors of CFTR F508del function in bronchial epithelial cells; CFBE cells, YFP halide quenching; stimulated with forskolin plus potentiator P3; % fluorescence drop versus neutral controls; activity (quench increase), % at 7.58 µM; actives 0.36% (n = 350,000); AID 720511;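 active = mean added fluorescence quench of at least 8% versus neutral control, with both replicates also reaching 8%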;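 also: cells transiently co-express mutant CFTR-F508del with the halide-sensitive YFP; corrector assay measuring rescue of mutant channel to the surface after 24 h compound exposure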
MC4R ag barr: activates human MC4R beta-arrestin recruitment. U2OS MC4R beta-arrestin complementation, luminescence; percent of melanotan II response, DMSO zero. activation, % at 8.9 µM. P32245. actives 0.98% (n = 360,000);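 active = activation above a per-plate cutoff, the mean activation of sample wells on that plate plus 3 SD, cut at about 8% in these data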
SMARCA2 act conf: confirmation of SMARCA2 (BRM) function activators; actives 30% (n = 3,500); shares compounds with SMARCA2 activ; MG213 cells, MMTV-luciferase with dexamethasone, luminescence, overnight; MG213 cells expressing E1A, Rb sequestered; DMSO wells 0%, reference activator 100%; activation, % at 9.1 µM;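 active = activation above its plate's cutoff, the mean activation of tested wells plus 3 SD, cut at about 7.9% in these data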
VP16 Luc act: activates GAL4-VP16 luciferase, flagging SMARCA2 activator hits; shares compounds with SMARCA2 activ; HEK293 GAL4-VP16 pG5luc reporter, luciferase luminescence; scaled: DMSO wells 0%, SAHA wells 100%; activation, % at 9.1 µM; actives 41% (n = 3,500); AID 686939;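 active = activation above the solvent-only control well mean plus 3 SD, averaged across control plates, cut at about 5.2% in these data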
* marks the source's active call; other numbers are inactive results; nt = not tested or not shown.

SMILES | MC4R antagonist | SMARCA2 activ | CFTR F508del cor | MC4R ag barr | SMARCA2 act conf | VP16 Luc act
CCCC#Cc1ccc2c(c1)O[C@@H](CN(C)C(=O)C1CCCCC1)[C@@H](C)CN([C@@H](C)CO)S2(=O)=O | nt | nt | 1.6 | nt | nt | nt
C[C@@H]1CN([C@@H](C)CO)C(=O)c2cc(NC(=O)c3ccncc3)ccc2O[C@@H](C)CCCCO[C@H]1CN(C)C(=O)CCCN(C)C | nt | nt | -2.0 | nt | nt | nt
CCCN1C[C@@H](C)[C@@H](OC)CN(C)C(=O)c2cc(NC(=O)NC3CCCCC3)ccc2OC[C@@H]1C | nt | nt | -1.0 | nt | nt | nt
O=C(CSc1nnc(-c2ccco2)o1)c1ccccc1Cl | -2.1 | 9.3* | -1.7 | -2.2 | 6.3 | 0.7
CC1CCc2c(sc(NC(=O)CSc3nnc(-c4ccccc4)o3)c2C#N)C1 (configuration not stated) | -5.2 | 9.9* | nt | 2.4 | -3.3 | 1.1
CC(=O)c1c(C)[nH]c(C(=O)OCC(=O)NCCc2ccc(Cl)cc2)c1C | 1.1 | -2.6 | nt | -1.9 | nt | nt
CCCNC(=O)Nc1ccc2c(c1)OC[C@H](C)N(C(=O)c1ccccc1F)C[C@@H](C)[C@H](OC)CN(C)C2=O | nt | nt | -1.2 | nt | nt | nt
Nc1ncnc(Sc2ncccn2)c1[N+](=O)[O-] | 15.9 | 17.9* | -9.9 | -2.7 | -13.4 | 2.1
COc1ccccc1NC(=O)N1C[C@@H](O)COC[C@H]2O[C@H](CC(=O)NCc3ccccc3)CC[C@@H]21 | nt | nt | -0.8 | nt | nt | nt
O=S(=O)(Nc1ccccc1-c1ccccc1)c1ccccc1 | 2.8 | -3.0 | -0.4 | -2.1 | nt | nt
O=[N+]([O-])c1cccc(-c2ccc(C(=S)N3CCN(c4ccc(F)cc4)CC3)o2)c1 | 3.2 | 9.1* | -0.4 | -0.4 | 0.0 | -0.9
O=C(Nc1ccc2c(c1)ncn2-c1ccccc1)c1ccco1 | -11.1 | 10.9* | nt | -2.4 | 15.9* | 7.9*
CN(C)C(=O)c1cccc(-c2ccc([C@@H]3[C@@H](CO)N4CCCCN(Cc5cccnc5)C[C@@H]34)cc2)c1 | nt | nt | 0.1 | nt | nt | nt
N#C[C@H]1[C@@H](c2ccccc2)[C@H](CO)N1S(=O)(=O)c1ccc(F)cc1 | nt | nt | -0.7 | nt | nt | nt
Cc1ccc(NC(=O)c2cc3nc(C)cc(C)n3n2)cc1 | 3.6 | 9.4* | nt | -0.6 | 10.2* | 7.9*
FC(F)(F)c1cccc(NC(=S)Nc2ccc(Cl)c(Cl)c2)c1 | -6.0 | -0.2 | -1.3 | 3.1 | nt | nt
O=C1N=C(N2CCC(Cc3ccccc3)CC2)S/C1=C/c1cn[nH]c1-c1ccccc1 | 4.5 | -3.2 | nt | 2.1 | nt | nt
COc1cccc(N=c2oc3ccc(OC)cc3cc2-c2nc3ccccc3[nH]2)c1 | -14.5 | 8.3* | nt | 8.5* | 3.6 | 12.1*
CCOc1ccc(S(=O)(=O)N(CC)CC)cc1N | -3.0 | -3.7 | -3.7 | -0.5 | nt | nt
CC(=O)OCc1ccccc1Sc1ccccc1C(=O)NCc1ccccc1 | 8.8 | 10.4* | -3.0 | -0.8 | 1.3 | 0.5
O=C(C[C@@H]1C=C[C@@H](NS(=O)(=O)c2ccc(F)cc2)[C@H](CO)O1)N1CCC(Cc2ccccc2)CC1 | nt | nt | 0.4 | nt | nt | nt
O=C(Nc1nc2ncccn2c1-c1ccc(F)cc1)C1CC1 | nt | 8.7* | nt | nt | -2.3 | 0.0
CCOC(=O)N1CCN(CC(O)COc2ccccc2C(C)C)CC1 (configuration not stated) | -3.7 | -0.2 | nt | 0.7 | nt | nt
Cc1ccc(NC(=O)c2sc3ncn(CC(=O)N4CCN(c5ccccn5)CC4)c(=O)c3c2C)cc1 | -1.4 | -2.8 | 2.9 | -0.8 | nt | nt
CCN(CC)CCCNC(=O)Cc1c(C(=O)O)n(C)c2ccccc12 | 1.2 | -3.9 | nt | -1.4 | nt | nt
SMILES | MC4R antagonist | SMARCA2 activ | CFTR F508del cor | MC4R ag barr | SMARCA2 act conf | VP16 Luc act
O=C1Cc2c([nH]c3ccc(Br)cc23)-c2ccccc2N1 | -0.1 | 9.2* | 4.2 | 3.0 | 19.0* | 1.6
COC(=O)c1c(NC(=O)Cc2ccccc2)sc2c1CC(C)(C)NC2(C)C | 4.0 | 11.7* | 0.5 | -0.1 | -0.8 | 1.4
Cc1ccc(-c2ccc(CCC(=O)O)n2NC(N)=S)cc1 | -1.2 | 8.4* | nt | 1.9 | -0.8 | 0.6
CC(=O)NC1C(=O)N=C(SCC(=O)NCc2ccccc2)NC1=O (configuration not stated) | -0.6 | 10.5* | 0.8 | -0.8 | -0.6 | 1.9
C[C@@H]1CN([C@@H](C)CO)C(=O)Cc2cc(NC(=O)c3ccncc3)ccc2O[C@H]1CN(C)Cc1ccc(C(F)(F)F)cc1 | nt | nt | 3.0 | nt | nt | nt
Cc1ccc(S(=O)(=O)Nc2cccc3c2O[C@@H](CN(C)C(=O)Nc2ccc4c(c2)OCO4)[C@@H](C)CN([C@@H](C)CO)C3=O)cc1 | nt | nt | -0.8 | nt | nt | nt
Cc1cc(C)cc(NC(=O)CCc2c(C)nn(-c3ccc(N4CCCCC4)nn3)c2C)c1 | 7.0 | 10.6* | -1.3 | -0.2 | 3.0 | 6.3*
Brc1ccc(-c2cn3ccccc3n2)cc1 | 11.3 | 14.6* | -1.6 | 3.0 | 3.2 | 11.3*
Cc1ccc2[nH]c(=O)c(COC(=O)c3cccs3)cc2c1 | 2.0 | 8.6* | nt | 6.7 | -1.9 | -0.9
COc1ccc(NC(=O)C2CCCN(c3nccc(C)n3)C2)cc1 (configuration not stated) | -2.0 | -3.3 | -1.7 | -4.5 | nt | nt
CCCNC(=O)C[C@H]1CC[C@@H]2[C@@H](COc3ccc(NC(=O)c4ccc(Cl)cc4)cc3C(=O)N2C)O1 | nt | nt | 0.1 | nt | nt | nt
CCC(=O)N1C[C@@H](O)COC[C@@H]2O[C@@H](CC(=O)NCc3cc(F)cc(F)c3)CC[C@H]21 | nt | nt | 1.0 | nt | nt | nt
C[C@@H]1CN([C@H](C)CO)S(=O)(=O)c2ccc(C#CCN(C)C)cc2O[C@@H]1CN(C)CC1CC1 | nt | nt | -1.8 | nt | nt | nt
Cc1ccc(C2=NNC3(CCOC(C)(C)C3)S2)cc1 (configuration not stated) | 26.4 | 10.9* | 0.2 | 2.1 | 9.9* | 3.3
COc1cc(OC)cc(-c2nc3ccccc3s2)c1 | 21.4 | 8.2* | nt | 3.9 | 11.3* | 4.5
CCOC(=O)N1CCN(C(=O)Nc2ccccc2Cl)CC1 | 21.2 | 9.0* | -0.1 | 0.4 | 1.4 | 1.8
COc1ccccc1S(=O)(=O)N[C@H]1CC[C@H](CC(=O)NCc2cccc(F)c2)O[C@@H]1CO | nt | nt | -4.0 | nt | nt | nt
CCCc1nc(-c2cc3ccc(C)cc3[nH]c2=O)no1 | -1.0 | 9.2* | nt | -1.2 | -0.6 | 2.0
O=C(Cc1cccc2ccccc12)N/N=C1\CCCc2ccccc21 | 7.4 | -5.8 | nt | 6.3 | nt | nt
COc1ccc(NC(=O)C(Cl)=C(Cl)Cl)cn1 | 17.9 | 0.0 | 4.9 | -3.0 | nt | nt
COc1ccc(CN2C[C@H](O)COC[C@H]3O[C@@H](CC(=O)NCCN4CCCC4)CC[C@@H]32)cc1 | nt | nt | 1.2 | nt | nt | nt
CCOC(=O)c1sc(NC(=O)CCN2CCN(C)CC2)c(C(=O)OCC)c1C | 10.4 | 8.4* | 0.0 | -0.7 | 1.8 | -0.2

Assay outcomes: PubChem, several laboratories
